Assay outcomes from PubChem.
Tn6 DDE FP: disrupts Tn6 cyclic peptide binding to fibrin D-Dimer-E complex | P02675 | Fibrin DD(E) TRITC-Tn6 fluorescence polarization displacement | inhibition, % at 8.3 µM | 0.21% of 370,000 active;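 active = inhibition above a per-campaign cutoff: mean of compounds within control limits plus 3 SD, cut at about 15% in these data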;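 note: 0% = median of all compound wells on the plate and 100% = blocking peptide control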
MBD2 inh: inhibitors of human MBD2 binding to methylated oligonucleotide; Q9UBB5; TR-FRET; inhibition, % at 4.4 µM; 0.31% of 370,000 active; AID 686964; in the data active = inhibition above about 13%
UHRF1 binding: human UHRF1 methylated DNA binding inhibitors | Q96T88 | inhibition, % at 4.4 µM | 0.75% of 370,000 active | UHRF1 binding to methylated oligo, TR-FRET | AID 687016; in the data active = inhibition above about 21%;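 note: UHRF1 SRA domain binding a hemimethylated CpG hairpin DNA probe; 0% = median of test compound wells and 100% = reference inhibitor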
LEDGF integ inh: blocks HIV-1 LEDGF/p75-dependent DNA integration; AID 743269; inhibition, % at 3.7 µM; 0.64% of 370,000 active; TR-FRET IN-LEDGF/p75 DNA integration, Eu/Cy5;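 active = inhibition above the screen-wide mean plus 3 SD, cut at about 13% in these data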;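 note: signal is the Cy5 over europium emission ratio at 671 and 618 nm; 0% = plate median of compound wells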
Tn7 DDE FP: inhibitors of Tn7 peptide binding to human fibrin DD(E); P02675; FP displacement of FITC-Tn7 peptide from fibrin DD(E); 0% = median of compound wells per plate; inhibition, % at 8.3 µM; 0.13% of 370,000 active; AID 720508;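 active = inhibition above the mean of compounds falling within the control limits plus 3 SD of them, cut at about 14% in these data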;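 note: 0% = plate median of compound wells and 100% = 10 µM Aha-Tn7 peptide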
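System: human fibrin DD(E); quantity: Fibrin-DD(E) at 2 µM final; also added: fluorescent Tn7 probe at 0.1 µM; compound dosing: single nominal test concentration of 8.3 µM per compound; schedule: 10 min preincubation, 3 h with tracer, room temperature; detection: fluorescence polarization of the labelled Tn7 tracer; repeats: one replicate per compound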
TDP2 absorb: blocks human TDP2 phosphodiesterase activity; O95551; recombinant TDP2, T5PNP hydrolysis, p-nitrophenol absorbance 415 nm; inhibition, % at 12.8 µM; 0.34% of 370,000 active;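 active = inhibition above the mean of all tested compounds plus 3 SD, set per campaign, cut at about 25% in these data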;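 note: 0% = DMSO with enzyme and 100% = buffer with substrate but no TDP2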
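Material: recombinant human TDP2; quantity: TDP2 enzyme at 120 nM final; medium: Tris-HCl pH 7.5 with MgCl2; compound: single concentration, 12.8 µM nominal, with 1% DMSO; incubation: 2 h enzyme incubation at 37 °C; signal: epi absorbance; measure: percent inhibition; benchmarks: high control without enzyme, low control DMSO plus TDP2; repeats: singlicate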
* hit, by the source's call. A selection: hits, their analogues and other compounds. The true share with any hit is near 1.9%.

SMILES	Tn6 DDE FP	MBD2 inh	UHRF1 binding	LEDGF integ inh	Tn7 DDE FP	TDP2 absorb
CC(C)CNS(=O)(=O)CC1NCc2ccccc21 (centres undefined)	-7.5	-1.5	-7.1	3.5	1.8	3.5
COc1ccccc1CCn1cnc(-c2ccc(Cl)cc2)c1CC(C)C	-2.3	-1.9	1.2	0.4	4.6	4.6
Cc1ccccc1N(C(=O)c1snc(C(N)=O)c1N)C(C(=O)NC1CCCCC1)c1ccc(O)cc1 (centres undefined)	10.0	-5.7	49.5*	-0.9	-4.1	-7.2
CC(C)COc1ccc(C(=O)N/N=C/c2ccoc2)cc1	0.4	-2.2	29.8*	0.4	2.9	-3.9
COc1ccc(OC)c(COC(=O)c2cccc(S(=O)(=O)N3CCCCC3)c2)c1	1.1	5.8	20.8*	-5.6	-4.5	-4.3
COCCNC(=O)C1CCCN(C(=O)c2cc(C(C)(C)C)nn2C)CC1 (centres undefined)	-1.4	2.0	25.0*	-2.4	-0.8	-9.4
Cc1ccc(S(=O)(=O)NCc2ccc3c(c2)OCO3)cc1	-6.1	1.8	0.5	1.1	-5.9	1.9
CCCN(C(=O)c1cccc(-n2cccc2)c1)c1c(N)n(Cc2ccccc2)c(=O)[nH]c1=O	-5.4	9.7	25.7*	3.0	-1.4	-1.6
COC(=O)c1cc2c(c3c4cc(C)ccc4n(S(=O)(=O)c4ccccc4)c13)C(=O)N(Cc1ccc(C(F)(F)F)cc1)C2	1.9	4.3	0.2	-0.3	-3.3	0.6
CC(=O)OCC(COC(C)=O)(CN1C(=O)c2ccccc2C1=O)CN1C(=O)c2ccccc2C1=O	-0.2	-0.6	0.5	4.2	2.3	-1.7
C[C@H]1[C@H](NC(=O)C(=NOC(C)(C)C(=O)O)c2csc(N)n2)C(=O)N1S(=O)(=O)O	-4.8	2.0	25.4*	-2.2	3.0	4.7
CN(C(=O)c1cccc(C#N)c1)c1nnc(-c2ccccn2)s1	-5.3	5.8	21.7*	0.2	5.6	-7.4
Cc1ccc(NC(=S)NC(=O)CC2CC(C)(C)OC2=O)cc1 (centres undefined)	-4.2	3.2	62.3*	-2.9	0.1	-5.3
Cn1c(=O)c2cc(NCc3ccccc3)nnc2n(C)c1=O	-1.5	-6.9	2.6	12.7	2.7	75.5*
O=C(O)c1cc(O)c2c(c1)[C@@H]([C@H]1c3cc(C(=O)O)cc(O)c3C(=O)c3c(O[C@@H]4O[C@H](CO)[C@@H](O)[C@H](O)[C@H]4O)cccc31)c1cccc(OC3O[C@H](CO)[C@@H](O)[C@H](O)[C@H]3O)c1C2=O (some centres undefined)	-4.7	38.1*	79.8*	74.0*	7.1	21.7
CC(C)OCCCn1c(=NC(=O)c2cccs2)c(C#N)cc2c(=O)n3ccccc3nc21	-3.4	5.8	30.2*	8.7	-5.8	-5.0
CCCCCCCCN1C(=O)[C@@H](CC(=O)NCc2cccc3ccccc23)C[C@@]2(C(=O)OC)C1=C[C@H](C1CCCC1)O[C@@H]2C	3.4	3.1	0.7	-0.7	-2.1	-7.7
O=[N+]([O-])c1cccc(COc2ccc(CO)cc2)c1	6.8	-1.1	-2.2	-2.3	1.1	-7.3
N#CC(C#N)=Cc1cccn1-c1ccc(C(=O)O)cc1	-1.7	12.3	42.5*	6.5	2.0	-10.2
COc1ccc(-c2c(C(=O)c3ccc(Br)cc3)[nH]c(N)c2C(=O)NCCc2c[nH]c3ccccc23)cc1OC	-4.5	-5.2	-1.2	1.6	-1.9	3.1
Cc1ccc(S(=O)(=O)N2CCN(C(C)C(=O)N3CCCc4ccccc43)CC2)cc1 (centres undefined)	3.3	1.3	26.8*	0.3	6.8	-0.3
Cc1cc(C)n2c(SCCC(C)C)nnc2n1	0.3	5.6	-2.1	3.7	14.9*	7.8
Cc1ccc(C(=O)NNC(=O)C(C)Sc2nc(N)cc(N)n2)cc1 (centres undefined)	-4.1	7.8	20.8*	-0.2	5.0	-4.2
O=C(NCCN1CCCCC1)Nc1ccc(F)cc1F	5.8	-4.1	22.7*	-5.1	9.7	3.8
Nc1ccc2c(c1)C1(CCC2)NC(=O)NC1=O (centres undefined)	2.2	9.1	21.3*	1.1	5.7	-1.9
SMILES	Tn6 DDE FP	MBD2 inh	UHRF1 binding	LEDGF integ inh	Tn7 DDE FP	TDP2 absorb
Cc1cc(Nc2cccc([N+](=O)[O-])c2)cc(=O)n1-c1cccc([N+](=O)[O-])c1	-10.1	-2.7	0.2	2.8	-7.4	-2.2
CCCNS(=O)(=O)c1ccc(OCC(=O)Nc2ccc3c(c2)OCCO3)cc1	3.5	5.0	24.3*	-2.0	4.4	5.2
Cc1ccc(COC(=O)c2cccc(S(=O)(=O)N3CCCCCC3)c2)cc1	-6.6	8.2	25.5*	2.7	1.0	-6.8
COc1cc(CNCCNC(=O)c2cccs2)cc(OC)c1OC	-3.8	0.1	5.0	-0.2	-5.2	28.2*
CC1CCCC(C)N1/N=C/c1ccc([N+](=O)[O-])cc1 (centres undefined)	3.2	-4.6	-2.3	3.9	-1.0	2.4
N=C(N)c1ccc(N)cc1	3.0	2.4	-0.1	-0.1	2.9	6.2
CC(C(=O)N1CCCc2ccccc21)N1CCN(S(=O)(=O)c2ccccc2F)CC1 (centres undefined)	-3.6	2.7	4.4	5.2	1.3	2.2
COC(=O)[C@]12C[C@H](CC(=O)NCC3CCCCC3)C(=O)N(CCc3ccc(OC)c(OC)c3)C1=C[C@H](C(C)(C)C)O[C@@H]2C	0.5	4.7	22.8*	-3.2	-3.1	-5.2
O=C(Nc1nc(-c2cc(Cl)sc2Cl)cs1)c1ccc(Br)s1	-4.2	20.6*	1.9	0.6	1.9	6.4
Cc1ccc(-c2n[nH]c(=S)c3ccccc23)cc1	-10.0	6.3	40.1*	-3.9	2.6	-3.8
Nc1ccc(S(=O)(=O)c2cc(O)c3ccccc3c2O)cc1	-9.1	-13.8	-3.5	9.4	1.5	27.6*
CCOC(=O)CSc1nnc(-c2cc(OC)c(OC)c(OC)c2)o1	6.5	2.5	1.8	-0.9	-2.6	2.6
Cc1ccc(NCc2ccccc2O)cc1	3.7	3.3	-2.3	-2.0	3.9	7.6
CN1CCN(c2nc(-c3ccc(C(C)(C)C)cc3)nc3ccccc23)CC1	5.4	9.2	21.6*	1.2	-5.3	-0.7
COc1ccc(CC(=O)N[C@@H]2c3ccccc3CC[C@H]2OCc2ccccc2)cc1	-4.7	-4.6	1.5	5.7	0.5	-1.9
CC(C)c1ccc(S(=O)(=O)N2CCN(CCC(=O)Nc3ccc(N(C)C)cc3)CC2)cc1	-5.1	15.2*	23.0*	6.0	0.6	-1.5
CCCCCNC(=O)c1ccc2c(=O)n(CCCOCC)c(=S)[nH]c2c1	-0.6	-3.0	-1.2	2.6	-3.8	-1.5
O=C(Nc1ccc(F)cc1F)C1CCCN1S(=O)(=O)c1cccnc1 (centres undefined)	3.6	2.6	0.2	-4.5	4.5	1.2
